Experimental data reported in publication PMC3531959 (ChemMedChem, 2012).
Entries after “also recorded” stand apart in the source; their conditions may differ.

Target: Bos taurus Arp2/3 complex (Bos taurus, UniProt A7MB62+P61157)
Experiment: Pyrene actin polymerization assay
Format: biochemical
Settings: for inhibition of Arp2/3 complex (in words) / increase in IC50 relative to 1: actin polymerization assay; for increase in IC50 relative to 1: compared to 1
In short: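 Bovine Arp2/3 complex from calf thymus, activated by human N-WASp-VCA (residues 428-505, E. coli-expressed). Rabbit muscle actin, 30% pyrene-labelled at […], Mg/EGTA-exchanged. Polymerization started by adding Arp2/3 and VCA; final buffer 10 mM imidazole pH 7.0, 50 mM KCl, 1 mM EGTA, 1 mM MgCl2, 1 mM DTT. Read at ex 365/em 407 nm every 10 s for 45 min. Inhibitor tested up to 200 μM. IC50 from a fit of maximal rate (nM actin s⁻¹) versus concentration.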

Compound	IC50 [µM]	inhibition of Arp2/3 complex (in words)	increase in IC50 relative to 1	IC50 relative to 2 (higher IC50 than 2)
Cc1[nH]c2ccccc2c1CCNC(=O)c1ccc(Cl)cc1 [Compound 7, 4-chloro-N-(2-(2-methyl-1H-indol-3-yl)ethyl)benzamide]	181 ± 85	greatly reduced or no inhibition	15-20 fold	–
Cc1[nH]c2ccccc2c1CCNC(=O)c1cccc(Cl)c1 [Compound 11, 3-chloro-N-(2-(2-methyl-1H-indol-3-yl)ethyl)benzamide]	–	greatly reduced or no inhibition	–	–
Cc1[nH]c2ccccc2c1CCNC(=O)c1ccccc1Cl [Compound 10, 2-chloro-N-(2-(2-methyl-1H-indol-3-yl)ethyl)benzamide]	–	greatly reduced or no inhibition; also recorded: completely abolishes inhibition	–	–
Cc1[nH]c2ccccc2c1CCNC(=O)c1ccc(Cl)cc1F [Compound 6, 4-chloro-2-fluoro-N-(2-(2-methyl-1H-indol-3-yl)ethyl)benzamide]	32 ± 18	–	approximately 3 fold	–
Cc1[nH]c2ccccc2c1CCNC(=O)c1ccc(O)cc1F [Compound 2, 2-fluoro-4-hydroxy-N-(2-(2-methyl-1H-indol-3-yl)ethyl)benzamide]	4 ± 1	–	–	–
Cc1[nH]c2ccccc2c1CCNC(=O)c1cccc(Cl)c1F [Compound 8, 3-chloro-2-fluoro-N-(2-(2-methyl-1H-indol-3-yl)ethyl)benzamide]	238 ± 91	–	15-20 fold	–
COc1ccc(C(=O)NCCc2c(C)[nH]c3ccccc23)c(F)c1 [Compound 4, 2-fluoro-4-methoxy-N-(2-(2-methyl-1H-indol-3-yl)ethyl)benzamide]	19 ± 6	–	nearly double	fivefold
Cc1[nH]c2ccc(Cl)cc2c1CCNC(=O)c1ccccc1F [Compound 3, N-(2-(5-chloro-2-methyl-1H-indol-3-yl)ethyl)-2-fluorobenzamide]	18 ± 5	–	nearly double; also recorded: only slightly	–
